The subject of one test is Sporothrix schenckii. The experiment in a line: Antifungal activity against Sporothrix schenckii. It is filed as functional, organism-based.
The next test deals with Fonsecaea pedrosoi. The experiment in a line: Antifungal activity against Fonsecaea pedrosoi. It counts as functional, organism-based.
For another test, the system named is Cryptococcus neoformans. The experiment in a line: Antifungal activity against Cryptococcus neoformans. It counts as functional, organism-based. A digest of the protocol:
(§1)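 In vitro susceptibility test on yeasts, run by the National Committee for Clinical and Laboratory Standards procedure.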

The test system of the next test is Candida parapsilosis. Briefly: Antifungal activity against Candida parapsilosis. It counts as functional, organism-based. A digest of the protocol: as §1
In a further test the test system is Aspergillus fumigatus. Briefly: Antifungal activity against Aspergillus fumigatus. It counts as functional, organism-based.
The next test deals with Candida albicans. The experiment in a line: Antifungal activity against Candida albicans. It counts as functional, organism-based. In outline:
as §1

The test system of the next test is Trichophyton rubrum. The experiment in a line: Antifungal activity against Trichophyton rubrum. It is filed as functional, organism-based.
The next test concerns Candida tropicalis. The experiment in a line: Antifungal activity against Candida tropicalis. It counts as functional, organism-based. A digest of the protocol:
as §1

The next test concerns A549. Briefly: Cytotoxicity against human A549 cells after 96 hrs by MTT assay. To be noted: A549, 96 h. It is filed as functional, cell-based.

Structures are written as SMILES. Active and inactive are the calls of the source. No cut-off for these calls is given here.

For `O=S(=O)(O)Oc1cc(/C=C\c2ccc(O)cc2)cc(O[C@@H]2O[C@H](CO)[C@@H](O)[C@H](O)[C@H]2O)c1`, the result with Sporothrix schenckii, in the test with Fonsecaea pedrosoi, with Cryptococcus neoformans, in the test with Candida parapsilosis, in the test with Aspergillus fumigatus and in the test with Candida albicans was inactive. Also, the result in the test on Trichophyton rubrum and with Candida tropicalis was inactive.
As for `O=S(=O)(O)O[C@H]1[C@H](O)[C@@H](O)[C@H](Oc2cc(O)cc(/C=C\c3ccc(O)cc3)c2)O[C@@H]1CO`, the outcome with Sporothrix schenckii, with Fonsecaea pedrosoi, with Cryptococcus neoformans, with Candida parapsilosis, in the test on Aspergillus fumigatus and in the test with Candida albicans was inactive. In addition, the result with Trichophyton rubrum and with Candida tropicalis was inactive.
Turning to `O=S(=O)(O)OC[C@H]1O[C@@H](Oc2cc(O)cc(/C=C\c3ccc(O)cc3)c2)[C@H](O)[C@@H](O)[C@@H]1O`, the result in the test with Sporothrix schenckii, in the test on Fonsecaea pedrosoi, in the test with Cryptococcus neoformans, in the test with Candida parapsilosis, in the test with Aspergillus fumigatus and in the test with Candida albicans was inactive. In addition, the outcome in the test on Trichophyton rubrum and in the test with Candida tropicalis was inactive.
`O=S(=O)(O)Oc1ccc(/C=C/c2cc(O)cc(O[C@@H]3O[C@H](CO)[C@@H](O)[C@H](O)[C@H]3O)c2)cc1`: the result in the test with Sporothrix schenckii, in the test with Fonsecaea pedrosoi, with Cryptococcus neoformans, in the test on Candida parapsilosis, in the test on Aspergillus fumigatus and with Candida albicans was inactive. Also, the outcome in the test on Trichophyton rubrum and in the test with Candida tropicalis was inactive.
Turning to `O=S(=O)(O)Oc1cc(/C=C/c2ccc(O)cc2)cc(O[C@@H]2O[C@H](CO)[C@@H](O)[C@H](O)[C@H]2O)c1`, the result in the test with Sporothrix schenckii, with Fonsecaea pedrosoi, with Cryptococcus neoformans, in the test on Candida parapsilosis, in the test with Aspergillus fumigatus and in the test with Candida albicans was inactive. Also, the result in the test with Trichophyton rubrum and in the test with Candida tropicalis was inactive.
For the molecule `O=S(=O)(O)OC[C@H]1O[C@@H](Oc2cc(O)cc(/C=C/c3ccc(O)cc3)c2)[C@H](O)[C@@H](O)[C@@H]1O`, the result with Sporothrix schenckii, in the test with Fonsecaea pedrosoi, in the test on Cryptococcus neoformans, in the test on Candida parapsilosis, in the test on Aspergillus fumigatus and with Candida albicans was inactive. The result in the test with Trichophyton rubrum and in the test with Candida tropicalis was inactive.
As to `O=S(=O)(O)O[C@H]1[C@H](Oc2cc(O)cc(/C=C\c3ccc(O)cc3)c2)O[C@H](CO)[C@@H](O)[C@@H]1O`, the outcome with Sporothrix schenckii, in the test with Fonsecaea pedrosoi, in the test on Cryptococcus neoformans, in the test with Candida parapsilosis, in the test with Aspergillus fumigatus and in the test on Candida albicans was inactive. The result in the test with Trichophyton rubrum and in the test with Candida tropicalis was inactive.
For `O=S(=O)(O)O[C@H]1[C@H](Oc2cc(O)cc(/C=C/c3ccc(O)cc3)c2)O[C@H](CO)[C@@H](O)[C@@H]1O`, the result in the test with Sporothrix schenckii, in the test on Fonsecaea pedrosoi, with Cryptococcus neoformans, in the test with Candida parapsilosis, in the test with Aspergillus fumigatus and in the test on Candida albicans was inactive. Moreover, the result in the test on Trichophyton rubrum and with Candida tropicalis was inactive.
By IC50 is commonly meant the point on the concentration scale where inhibition reaches its midpoint. Read a high IC50 as weaker potency. `O=S(=O)([O-])O[C@H]1[C@H](O)[C@@H](O)[C@H](Oc2cc(O)cc(/C=C/c3ccc(O)cc3)c2)O[C@@H]1CO.[K+]` displayed an IC50 in the test with A549 of 80 µg/mL. Further, the outcome with Sporothrix schenckii, in the test with Fonsecaea pedrosoi, in the test with Cryptococcus neoformans, in the test with Candida parapsilosis, with Aspergillus fumigatus and in the test on Candida albicans was inactive. In addition, the outcome in the test with Trichophyton rubrum and with Candida tropicalis was inactive.

The values are drawn from ChEMBL document CHEMBL1155603, “Stilbene glycoside sulfates from Polygonum cuspidatum” (J Nat Prod, 2000).
